# This is a sample that favours compounds with a hit; in the whole collection about 0.77% have one here.
# S1P4 agonist: activates the human S1P4 receptor | O95977 | S1P4-expressing cell line, agonist reporter assay | activation, % at 4.98 µM | 220,000 tested, 0.35% active; in the data active = activation above about 11%;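 also: 0% = DMSO vehicle and 100% = reference agonist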
# Target sequence (O95977 whole entry, looked up): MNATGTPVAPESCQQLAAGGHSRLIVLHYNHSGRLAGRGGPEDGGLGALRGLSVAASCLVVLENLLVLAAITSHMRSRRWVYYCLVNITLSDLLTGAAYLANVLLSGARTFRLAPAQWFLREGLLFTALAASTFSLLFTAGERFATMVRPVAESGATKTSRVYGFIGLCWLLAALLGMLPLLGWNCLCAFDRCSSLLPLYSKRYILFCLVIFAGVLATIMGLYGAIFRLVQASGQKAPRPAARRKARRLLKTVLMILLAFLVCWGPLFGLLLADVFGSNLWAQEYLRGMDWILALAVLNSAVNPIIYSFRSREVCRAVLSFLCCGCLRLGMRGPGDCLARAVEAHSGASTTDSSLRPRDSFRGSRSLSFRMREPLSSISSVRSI
# S1P4 antag: antagonists of human S1P4 receptor; inhibition, % at 4.98 µM; S1P4-expressing cells, antagonist mode, reporter read-out; 220,000 tested, 0.26% active; O95977; in the data active = inhibition above about 29%;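 also: 0% = wells stimulated with agonist and 100% = vehicle wells without agonist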
# Pf gamet viab: kills late stage P. falciparum gametocytes; P. falciparum stage V gametocytes, ATP luminescence, 24 h; inhibition, % at 10.9 µM; 150,000 tested, 0.065% active; AID 743093;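 active = inhibition above the mean plus 3 SD of compounds within the control limits, set per campaign, cut at about 38% in these data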;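 also: 0% = DMSO wells and 100% = medium only without gametocytes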
# Biofilm kill mix: mixtures killing C. albicans biofilm; inhibition, % at 7.6 µM; AID 1242; C. albicans biofilm persisters + clotrimazole, fluorescence viability; primary screen in compound mixtures of four per well; 120,000 tested, 0.02% active;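 active = inhibition above 30.3% in the primary screen of four-compound pools, then above 30% when the compound was retested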;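 also: compounds exposed to preformed 24 h biofilms for 48 h; 0% = untreated biofilm control and 100% = clotrimazole plus chlorhexidine kill blank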
#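 Incubation: 24 h biofilm formation, then 48 h compound exposure, 37 °C | Material: C. albicans biofilms | Buffer or medium: RPMI/MOPS medium, pH 7.0 | Measured by: 2-h Alamar Blue fluorescence, 535/590 nm excitation/emission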
# S1P3 antag-1: blocks the human S1P3 receptor; inhibition, % at 4.98 µM; 170,000 tested, 0.27% active; CHO S1P3 NFAT-BLA reporter, FRET fluorescence, antagonist mode; AID 485; Q99500;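 active = inhibition above the plate cutoff, the mean inhibition of test wells on that plate plus 3 SD, cut at about 28% in these data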;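 also: cells challenged with S1P at its EC80 of 0.8 µM; blue over green emission ratio from cleaved BLA substrate after 4 h stimulation; 0% = S1P-stimulated wells and 100% = unstimulated DMSO-only wells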
# S1P3 antag-2: confirmation of human S1P3 receptor antagonists. shares compounds with S1P3 antag-1. CHO S1P3 NFAT-BLA reporter, FRET, antagonist mode. inhibition, % at 4.98 µM. 240 tested, 30% active. AID 1429;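 active = inhibition above the hit threshold that was computed for the earlier primary screen, cut at about 30% in these data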;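 also: 0% = S1P-stimulated wells and 100% = unstimulated DMSO-only wells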
# Active calls of the source: *; x = no result shown.
SMILES,S1P4 agonist,S1P4 antag,Pf gamet viab,Biofilm kill mix,S1P3 antag-1,S1P3 antag-2
Cc1ccc(Oc2ccc(C=O)cn2)cc1,-0.6,-18.8,-14.2,11.9,33.6*,-19.3
C=CC[C@@H](CC(=O)N[C@H](CO)Cc1ccccc1)C(=O)NCCOC(=O)[C@@H](CC=C)CC(=O)OC(C)(C)C,x,x,15.1,x,x,x
Cc1c(Cl)cn2c(=O)cc(CN(C)Cc3nc4ccccc4c(=O)[nH]3)nc2c1Cl,1.1,-14.2,x,15.8,34.3*,-14.5
CCn1ncc(Br)c1C(=O)Nc1ccc(C(=O)OC(C)C)cc1,1.3,-3.4,x,x,x,x
CCc1ccc(NC(=O)C(CC)c2ccccc2)cc1 (stereo not given),-1.0,-10.3,1.8,12.4,29.2*,21.7
CC1C(c2ccccc2)N(C)C(c2ccccc2)CC1(O)c1ccc(F)cc1 (stereo not given),-3.2,6.3,16.1,-0.8,30.6*,47.9*
Cc1cc(Br)c(NC(=O)c2c(-c3c(Cl)cccc3Cl)noc2C)c(Br)c1,1.0,-7.6,x,18.1,9.3,x
CC1=CC(=C(C#N)c2nc3ccccc3s2)C=C(C)N1CC1CCCO1 (stereo not given),1.8,-23.4,x,23.9,-5.7,x
COc1ccc(C(=O)C(CCCCC(CN(C)C)C(=O)c2ccc(OC)cc2)CN(C)C)cc1 (stereo not given),-4.5,-0.7,x,x,x,x
COCCSc1nc(N)c2c3c(sc2n1)CN(C)CC3,1.1,-7.3,7.6,13.5,-0.9,x
Cc1ccc(NC(=O)C(C)c2ccc([N+](=O)[O-])cc2)cc1Cl (stereo not given),0.0,11.3,x,-6.4,49.1*,48.1*
Cc1nn(C)c(C)c1CN(Cc1nc(CCC(C)C)no1)C(C)C,-1.5,-3.5,13.9,26.7,31.6*,12.7
Cc1ccccc1/C=N/Nc1nc2ccccc2[nH]1,-0.2,15.0,x,22.0,1.2,x
CCCC1CCC(=C(C#N)C(N)=O)CC1 (stereo not given),-0.9,-6.2,23.7,3.3,9.3,x
COc1ccc(CNC(=S)Nc2ccccc2)cc1,x,x,3.2,x,x,x
CCOC(=O)C(=O)N1CCN(c2cc3c(cc2[N+](=O)[O-])n(C)c(=O)n3C)CC1,0.6,10.9,6.0,20.1,-3.2,x
COc1cnc(-c2ccccn2)nc1Oc1ccc(F)cc1F,0.5,9.1,8.3,18.4,28.5*,-4.3
COc1nc(OC)nc(Oc2ccc(Cl)cc2[N+](=O)[O-])n1,2.6,2.8,x,-4.0,7.5,x
Cc1cc(C(=O)OC(C(=O)Nc2ccc(C)c(Cl)c2)c2ccccc2)c(C)o1 (stereo not given),0.4,1.2,-22.6,18.3,53.4*,40.0*
Cc1cccc(C2(c3cccc(C)c3)CC2C(=O)Nc2ccc([N+](=O)[O-])cc2O)c1 (stereo not given),0.7,-0.6,12.7,16.4,75.7*,72.7*
O=C(N/N=C/c1ccc(-c2ccc([N+](=O)[O-])cc2)o1)[C@H]1C[C@@H]1c1ccccc1,0.4,0.1,-37.4,0.9,44.9*,63.2*
O=C(O)c1cc2ncc(CCO)cn2n1,-1.6,-0.1,x,14.3,-7.8,x
O=C(Nc1ccc2ccccc2c1)C(c1ccccc1)C1CCCC1 (stereo not given),0.3,1.4,-4.8,-0.3,55.3*,65.8*
CCN(CC)C(=O)c1[nH]cnc1C(=O)N[C@H](C)c1ccccc1,x,x,18.8,x,x,x
O=C(CNc1n[nH]c(=O)[nH]c1=O)N/N=C/c1cccnc1,0.3,-6.4,-25.0,12.8,38.6*,-11.7
SMILES,S1P4 agonist,S1P4 antag,Pf gamet viab,Biofilm kill mix,S1P3 antag-1,S1P3 antag-2
CC(C)(C)c1ccc(CNc2ccc([N+](=O)[O-])cn2)cc1,-2.4,-12.0,-14.8,13.9,30.0*,14.7
COc1ccc2cc3cc(C(=O)NCc4cccnc4)oc3nc2c1,-0.9,-8.4,4.9,6.7,30.1*,-2.9
FC(F)(F)c1cccc(NC(=S)NC(c2ccccc2)c2ccccc2)c1,3.8,5.3,15.7,8.8,44.9*,48.9*
CC(C)C(c1nnnn1Cc1ccccc1)N(Cc1ccco1)Cc1cccs1 (stereo not given),-0.8,-4.3,x,x,49.0,x
COCCn1c(-c2ccco2)csc1=Nc1cccnc1,-1.7,5.1,x,x,x,x
O=C(O)c1ccc(-c2ccc(/C=N/Nc3ccc([N+](=O)[O-])cc3)o2)cc1,3.0,6.4,-1.8,25.4,29.4*,-0.8
Cc1cccc(Nc2sc(C(=O)c3cc4cc(Cl)ccc4o3)c(N)c2C#N)c1,0.1,-0.8,x,20.0,28.2*,1.9
CN(C)/C=C/C(=C\C(=O)C(F)(F)F)Nc1ccc(C(F)(F)F)cc1,1.0,-12.9,-17.2,16.6,45.3*,-5.6
CC(C)(C)c1cc(C(=O)Nc2ccc(F)cc2)n(Cc2ccc(F)cc2)n1,-0.3,10.7,10.2,6.9,30.1*,24.2
O=S(=O)(NC1CCCCC1)c1ccc(N2CCOCC2)nc1,0.1,5.0,-13.8,21.9,-6.4,x

# Screening data deposited in PubChem by several laboratories.
